# Reference: article PMC4306626 (Journal of chromatography. B, Analytical technologies in …, 2015)
# Several values for one entry are separate records, joined by “and”; a condition that tells them apart may be missing. Equal values may be shown once. Marks after values point to notes of the source that are not given here.
# Experiments:
# [1] = Pharmacokinetics in nude mice after single IP or PO dose; type: in vivo, athymic nude (Nu/Nu) mice; conditions: for clearance (Cl/F): range over doses; for AUC(0-t) / Cmax / MRT / Vd/F / MRT inf / Tmax / half-life / AUC(0-inf): female, athymic nude (Nu/Nu), mouse, plasma
# How it was run: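 Female athymic nude mice, 3–4 weeks old, received a single 0.1 mL dose at 10, 20 or 40 mg/kg, given IP or by oral gavage. Vehicle was cremophor:ethanol:PBS (12.5:12.5:75). Four to five mice per group were killed at 0.5, 1, 4, 8 and 12 h. Cardiac blood went into sodium citrate on ice. Plasma was protein-precipitated with internal standard and assayed by UPLC/MS/MS (5–1000 ng/mL). Pooled non-compartmental analysis used linear/log-linear trapezoids.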
# [2] = Stability of EHop-016 in mouse plasma; type: in vitro ADME; conditions: for Concentration Measured (Mean ± S.D.): n=6; for Accuracy (% RE): stable if within ± 15 %
# How it was run: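 Test compound was spiked into mouse plasma at 5 and 1000 ng/mL and held on the bench for 5 h, six replicates per level. It was then extracted by protein precipitation and quantified by UPLC/MS/MS against plasma calibration standards. Accuracy was %RE against nominal and precision was %RSD. The compound counted as stable when %RE was within ± 15 %.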
# [3] = Physicochemical properties
# Rac = conditions: read-out: IC50, Rac activity; metastatic cancer cells; cited from earlier work
# Rho GTPase Cdc42 = conditions: higher concentrations; cited from earlier work
# metastatic cancer cells [4] = conditions: higher concentrations; cited from earlier work
# [5] = tested on: Rac with the guanine nucleotide exchange factor Vav2; conditions: cited from earlier work
# [6] = tested on: p21-activated kinase 1 (PAK1); conditions: cited from earlier work
# metastatic cancer cells [7] = conditions: cited from earlier work
# Akt and Jun kinase (JNK) = conditions: breast and prostate cancer cell lines; cited from earlier work
# c-Myc and Cyclin D = conditions: breast and prostate cancer cell lines; cited from earlier work
# human T-lymphocyte = conditions: cited from earlier work
# murine melanoma cell = conditions: cited from earlier work
# human leukemic cell = conditions: cited from earlier work
# murine leukemic cell = conditions: cited from earlier work
# endothelial cells = conditions: in vitro; cited from earlier work
# mammary fat pad tumor = conditions: 25 mg/kg body weight (BW), nude mice; cited from earlier work
# [8] = cited from earlier work
# [9] = Benchtop (5 Hr), nominal 5 ng/mL
# [10] = Benchtop (5 Hr), nominal 1000 ng/mL
compound,measurement,setting,value
"CCn1c2ccccc2c2cc(Nc3ccnc(NCCCN4CCOCC4)n3)ccc21 [EHop-016, (N4-(9-Ethyl-9H-carbazol-3-yl)-N2-(3-morpholin-4-yl-propyl)-pyrimidine-2,4-diamine)]",Cl/F,"[1]; IP, 10 mg/kg",494.2 ± 79.4 mL/h
same,Lambda-z,"[1]; IP, 10 mg/kg",.12 ± 0.01 hr ^−1
same,AUC0-t/Dose,"[1]; IP, 10 mg/kg, n=5",32.80 ± 4.21^a
same,Cl/F,"[1]; IP, 20 mg/kg",464.7 ± 51.5 mL/h
same,Lambda-z,"[1]; IP, 20 mg/kg",.15 ± .01 hr ^−1
same,AUC0-t/Dose,"[1]; IP, 20 mg/kg, n=5",38.42 ± 3.53^a
same,Cl/F,"[1]; IP, 40 mg/kg",394.2 ± 46.6 mL/h
same,Lambda-z,"[1]; IP, 40 mg/kg",.18 ± .01 hr ^−1
same,AUC0-t/Dose,"[1]; IP, 40 mg/kg, n=5",46.75 ± 5.42^a
same,clearance (Cl/F),[1]; IP,394 to 494 mL/h and 394.2 to 494.2 mL/h
same,relative bioavailability after oral gavage,"[1]; PO vs IP, range over the tested doses",26% - 40%
same,plasma drug concentrations lower after PO than after IP,[1]; PO vs corresponding IP dosages,~ 10 times
same,Cl/F,"[1]; PO, 10 mg/kg",1315.3 mL/h and 1315.3 ± 281.7 mL/h
same,Lambda-z,"[1]; PO, 10 mg/kg",.20 ± .01 hr ^−1
same,AUC0-t/Dose,"[1]; PO, 10 mg/kg, n=4",13.37 ± 2.25
same,"Frel (relative bioavailability, PO to IP)","[1]; PO, 20 mg/kg",33.4 ± 4.9%
same,AUC0-t/Dose,"[1]; PO, 20 mg/kg, n=4",12.85 ± 3.11
same,Cl/F,"[1]; PO, 40 mg/kg",1251.4 mL/h and 1251.4 ± 388.1 mL/h
same,"Frel (relative bioavailability, PO to IP)","[1]; PO, 40 mg/kg",26.0 ± 3.1%
same,Lambda-z,"[1]; PO, 40 mg/kg",.12 ± .001 hr ^−1
same,AUC0-t/Dose,"[1]; PO, 40 mg/kg, n=4",12.17 ± 2.9
same,clearance (Cl/F),[1]; PO,1251 to 1315 mL/h
same,elimination half-life (t1/2),"[1]; PO, range over the tested doses",3.44 to 5.87 h
same,Vss,"[1]; after IP doses, approximately",65 to 72 L/kg BW
same,AUC(0-t),[1]; ip,328 to 1870 ng·h/mL
same,Cmax,[1]; ip,163 to 835 ng/mL
same,MRT,[1]; ip,4.21 to 6.75 h
same,Vd/F,[1]; ip,2.2 to 4.1 L
same,AUC(0-t),"[1]; ip, 10 mg/kg",328 ± 42.1 ng·h/mL
same,Cmax,"[1]; ip, 10 mg/kg",163 ± 17.7 ng/mL
same,MRT inf,"[1]; ip, 10 mg/kg",6.75 ± 0.27 h
same,Tmax,"[1]; ip, 10 mg/kg",0.5 h
same,Vd/F,"[1]; ip, 10 mg/kg",4.09 ± 0.297 L
same,half-life,"[1]; ip, 10 mg/kg, t1/2, IP",5.73 ± 0.43 h
same,AUC(0-t),"[1]; ip, 20 mg/kg",768 ± 70.6 ng·h/mL
same,Cmax,"[1]; ip, 20 mg/kg",455 ± 50.3 ng/mL
same,MRT inf,"[1]; ip, 20 mg/kg",4.73 ± 0.27 h
same,Tmax,"[1]; ip, 20 mg/kg",0.5 h
same,Vd/F,"[1]; ip, 20 mg/kg",3.12 ± 0.0927 L
same,half-life,"[1]; ip, 20 mg/kg, t1/2, IP",4.66 ± 0.35 h
same,AUC(0-inf),"[1]; ip, 40 mg/kg",328 to 1870 ng·h/mL
same,AUC(0-t),"[1]; ip, 40 mg/kg",1870 ± 217 ng·h/mL
same,Cmax,"[1]; ip, 40 mg/kg",834 ± 88.9 ng/mL
same,MRT inf,"[1]; ip, 40 mg/kg",4.21 ± 0.14 h
same,Tmax,"[1]; ip, 40 mg/kg",0.5 h
same,Vd/F,"[1]; ip, 40 mg/kg",2.16 ± 0.337 L
same,half-life,"[1]; ip, 40 mg/kg, t1/2, IP",3.79 ± 0.12 h
same,Tmax,"[1]; other: intraperitoneal and oral, 20 mg/kg",0.5 h
same,AUC(0-t),[1]; po,134 to 487 ng·h/mL
same,Cmax,[1]; po,26 to 90 ng/mL
same,MRT,[1]; po,6.59 to 8.76 h
same,Vd/F,[1]; po,6.5 to 10.6 L
same,AUC(0-t),"[1]; po, 10 mg/kg",134 ± 22.5 ng·h/mL
same,Cmax,"[1]; po, 10 mg/kg",26.1 ± 10.1 ng/mL
same,MRT inf,"[1]; po, 10 mg/kg",6.59 ± 0.37 h
same,Tmax,"[1]; po, 10 mg/kg",0.5 h
same,Vd/F,"[1]; po, 10 mg/kg",6.53 ± 1.78 L
same,half-life,"[1]; po, 10 mg/kg, t1/2, PO",3.44 ± 0.15 h
same,AUC(0-t),"[1]; po, 20 mg/kg",257 ± 62.3 ng·h/mL
same,Cmax,"[1]; po, 20 mg/kg",35.1 ± 11 ng/mL
same,Tmax,"[1]; po, 20 mg/kg",1 h
same,AUC(0-inf),"[1]; po, 40 mg/kg",133 to 487 ng·h/mL
same,AUC(0-t),"[1]; po, 40 mg/kg",487 ± 116 ng·h/mL
same,Cmax,"[1]; po, 40 mg/kg",89.7 ± 17.6 ng/mL
same,MRT inf,"[1]; po, 40 mg/kg",8.76 ± 0.43 h
same,Tmax,"[1]; po, 40 mg/kg",0.5 h
same,Vd/F,"[1]; po, 40 mg/kg",10.6 ± 3.39 L
same,half-life,"[1]; po, 40 mg/kg, t1/2, PO",5.87 ± 0.06 h
same,share of the drug in the bloodstream,[1]; suggested by Vss values,< 1%
same,stability in mouse plasma,[2]; 12 freeze-thaw cycles lasting 12 hours and six freeze-thaw cycles lasting 24 hours,stable
same,Concentration Measured (Mean ± S.D.),[2]; [9],4.67 ± 0.36 ng/mL
same,Accuracy (% RE),[2]; [9],−6.6 % RE
same,Concentration Measured (Mean ± S.D.),[2]; [10],999.39 ± 17.23 ng/mL
same,Accuracy (% RE),[2]; [10],−0.1 % RE
same,Accuracy (% RE),"[2]; Freeze-Thaw 6 Cycles (24 Hr), nominal 5 ng/mL",14.3 % RE
same,Accuracy (% RE),"[2]; Freeze-Thaw 6 Cycles (24 Hr), nominal 1000 ng/mL",11.6 % RE
same,Concentration Measured (Mean ± S.D.),"[2]; Freeze-Thaw 6 Cycles (24 Hr), −80°C, nominal 5 ng/mL",5.71 ± 0.34 ng/mL
same,Concentration Measured (Mean ± S.D.),"[2]; Freeze-Thaw 6 Cycles (24 Hr), −80°C, nominal 1000 ng/mL",1116.32 ± 27.38 ng/mL
same,Accuracy (% RE),"[2]; Freeze-Thaw 12 Cycles (12 Hr), nominal 5 ng/mL",11.3 % RE
same,Accuracy (% RE),"[2]; Freeze-Thaw 12 Cycles (12 Hr), nominal 1000 ng/mL",12.8 % RE
same,Concentration Measured (Mean ± S.D.),"[2]; Freeze-Thaw 12 Cycles (12 Hr), −80°C, nominal 5 ng/mL",5.57 ± 0.05 ng/mL
same,Concentration Measured (Mean ± S.D.),"[2]; Freeze-Thaw 12 Cycles (12 Hr), −80°C, nominal 1000 ng/mL",1127.70 ± 14.36 ng/mL
same,Accuracy (% RE),"[2]; Long Term Stability 26 Days, nominal 5 ng/mL",4.9 % RE
same,Accuracy (% RE),"[2]; Long Term Stability 26 Days, nominal 1000 ng/mL",0.4 % RE
same,Concentration Measured (Mean ± S.D.),"[2]; Long Term Stability 26 Days, −20°C, nominal 5 ng/mL",5.24 ± 0.08 ng/mL
same,Concentration Measured (Mean ± S.D.),"[2]; Long Term Stability 26 Days, −20°C, nominal 1000 ng/mL",1004.39 ± 25.98 ng/mL
same,Accuracy (% RE),"[2]; Long Term Stability 111 Days, nominal 5 ng/mL",−1.3 % RE
same,Accuracy (% RE),"[2]; Long Term Stability 111 Days, nominal 1000 ng/mL",−4.3 % RE
same,Concentration Measured (Mean ± S.D.),"[2]; Long Term Stability 111 Days, −20°C, nominal 5 ng/mL",4.94 ± 0.29 ng/mL
same,Concentration Measured (Mean ± S.D.),"[2]; Long Term Stability 111 Days, −20°C, nominal 1000 ng/mL",956.77 ± 79.26 ng/mL
same,Concentration Measured (Mean ± S.D.),"[2]; Post Preparation (237 Hours), ambient temperature, nominal 10 ng/mL",10.79 ± 0.25 ng/mL
same,Concentration Measured (Mean ± S.D.),"[2]; Post Preparation (237 Hours), ambient temperature, nominal 30 ng/mL",32.20 ± 1.40 ng/mL
same,Concentration Measured (Mean ± S.D.),"[2]; Post Preparation (237 Hours), ambient temperature, nominal 75 ng/mL",83.79 ± 2.06 ng/mL
same,Concentration Measured (Mean ± S.D.),"[2]; Post Preparation (237 Hours), ambient temperature, nominal 750 ng/mL",838.83 ± 22.57 ng/mL
same,Accuracy (% RE),"[2]; Post Preparation (237 Hours), nominal 10 ng/mL",7.88 % RE
same,Accuracy (% RE),"[2]; Post Preparation (237 Hours), nominal 30 ng/mL",7.32 % RE
same,Accuracy (% RE),"[2]; Post Preparation (237 Hours), nominal 75 ng/mL",11.72 % RE
same,Accuracy (% RE),"[2]; Post Preparation (237 Hours), nominal 750 ng/mL",11.84 % RE
same,stability in mouse plasma,[2]; all of the conditions tested in the validation,very stable
same,stability in mouse plasma,"[2]; ambient temperature, five hours and 237 hours",stable
same,stability in mouse plasma,"[2]; long-term at –20°C, 26 days and 111 days",stable
same,pKa,[3],5
same,lipid solubility,[3]; source not stated,highly lipid-soluble
same,IC50,Rac,1000 nM
same,concentration at which activity of the Rho GTPase Cdc42 is inhibited,Rho GTPase Cdc42,> 10 µM
same,concentration at which apoptosis is activated,metastatic cancer cells [4],> 10 µM
same,concentration at which cell viability is reduced,metastatic cancer cells [4],> 10 µM
same,interaction of Rac with Vav2,[5],disrupt
same,activity of PAK1,[6],inhibit
same,Rac-directed lamellipodia formation and directed cell migration,metastatic cancer cells [7],inhibit
same,Akt and Jun kinase (JNK) activities,Akt and Jun kinase (JNK),decreased
same,expression of c-Myc and Cyclin D,c-Myc and Cyclin D,decreased
same,human T-lymphocyte migration,human T-lymphocyte,inhibits
same,murine melanoma cell migration,murine melanoma cell,inhibits
same,human leukemic cell growth,human leukemic cell,inhibits
same,murine leukemic cell growth,murine leukemic cell,inhibits
same,Rac activity and capillary tube formation of endothelial cells,endothelial cells,inhibition
same,"tumor growth, metastasis and angiogenesis",mammary fat pad tumor,"effective at reducing mammary fat pad tumor growth, metastasis, and angiogenesis"
CS(=O)(=O)CCNCc1ccc(-c2ccc3ncnc(Nc4ccc(OCc5cccc(F)c5)c(Cl)c4)c3c2)o1 [lapatinib],systemic bioavailability (F),[8]; 10 mg/kg oral input,43 – 50%
same,time-to-peak (Tmax),"[8]; PO, 10 mg/kg, male mice",0.5 h
